The assay relates to Vaccinia virus. Briefly: Antiviral activity against Vaccinia virus infected in HELF assessed as virus-induced cytopathogenicity at 20 to 100 uM after 4 days by microscopy. In kind it is functional, organism-based. As to conditions: Orthopoxvirus vaccinia. In a few lines: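 Near-confluent MDCK (influenza) or confluent HEL monolayers were inoculated with 100 CCID50 of virus. After 1-h adsorption, residual virus was removed, and cells were incubated with fivefold serial dilutions of compound. Cytopathicity was scored microscopically once untreated infected controls reached complete CPE. Minimal cytotoxic concentration was read as microscopically visible alteration of cell morphology.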

The source made the active and inactive calls. No cut-off for these calls is given here.

These results are taken from ChEMBL document CHEMBL1671794, “Synthesis and SAR studies on azetidine-containing dipeptides as HCMV inhibitors” (Bioorg Med Chem, 2011).

Take `C[C@H](NC(=O)[C@]1(Cc2ccccc2)CCN1C(=O)OCC1c2ccccc2-c2ccccc21)C(N)=O`: the outcome was inactive.
